Experimental data: ChEMBL document CHEMBL4364301 (Eur J Med Chem, 2019)

What was measured:
Assay type in all cases: functional
DU-145 [1] = assay: Antiproliferative activity against human DU145 cells assessed as reduction in cell growth incubated for 96 hrs by propidium iodide based 2D monolayer assay
How it was run: (§1)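 After 24 h recovery, compound in medium or medium alone (control wells) was added at 10 half-log concentrations from 0.0032 to 100 µM, in triplicate, with at most 0.3% DMSO. After 96 h, wells were PBS-washed, stained with 7 µg/ml PI and 0.1% Triton X-100, and fluorescence read at 530/620 nm. IC50 came from a 4-parameter fit, geometric mean.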

CWR22R [2] = assay: Antiproliferative activity against human 22Rv1 cells assessed as reduction in cell growth incubated for 96 hrs by propidium iodide based 2D monolayer assay; how it was run: as §1
LNCaP [3] = assay: Antiproliferative activity against human LNCAP cells assessed as reduction in cell growth incubated for 96 hrs by propidium iodide based 2D monolayer assay; how it was run: as §1
VCaP [4] = assay: Antiproliferative activity against human VCaP cells assessed as reduction in cell growth incubated for 96 hrs by propidium iodide based 2D monolayer assay
How it was run: (§2)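 VCaP cells in RPMI 1640 with 10% FCS at 37 °C, 5% CO2, seeded 4,000–20,000 cells/well and left 24 h before dosing. Compounds from DMSO stocks were diluted in half-log steps in medium, 10 concentrations 0.0032–100 μM, triplicate wells, max 0.3% DMSO. After 96 h, cells were washed, stained with 7 μg/ml propidium iodide plus 0.1% Triton X-100 for 1–2 h at room temperature, and fluorescence read at ex 530/em 620 nm.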

VCaP [5] = assay: Antiproliferative activity against human VCaP cells assessed as T/C value at 3.2 x 10^-3 uM incubated for 96 hrs by propidium iodide based 2D monolayer assay; how it was run: as §2
VCaP [6] = assay: Antiproliferative activity against human VCaP cells assessed as T/C value at 1 x 10^-2 uM incubated for 96 hrs by propidium iodide based 2D monolayer assay
How it was run: (§3)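 Cells were kept in RPMI 1640 with 25 mM HEPES, 10% FCS and gentamicin at 37 °C under 5% CO2, and plated at 4,000-20,000 cells/well. After 24 h recovery, compound in medium or medium alone (control wells) was added at 10 half-log concentrations from 0.0032 to 100 µM, in triplicate, with at most 0.3% DMSO. After 96 h, wells were PBS-washed, stained with 7 µg/ml PI and 0.1% Triton X-100, and fluorescence read at 530/620 nm. IC50 came from a 4-parameter fit, geometric mean.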

VCaP [7] = assay: Antiproliferative activity against human VCaP cells assessed as T/C value at 3.2 x 10^-2 uM incubated for 96 hrs by propidium iodide based 2D monolayer assay; how it was run: as §2
VCaP [8] = assay: Antiproliferative activity against human VCaP cells assessed as T/C value at 1 x 10^-1 uM incubated for 96 hrs by propidium iodide based 2D monolayer assay; how it was run: as §3
VCaP [9] = assay: Antiproliferative activity against human VCaP cells assessed as T/C value at 3.2 x 10^-1 uM incubated for 96 hrs by propidium iodide based 2D monolayer assay; how it was run: as §2
VCaP [10] = assay: Antiproliferative activity against human VCaP cells assessed as T/C value at 1 uM incubated for 96 hrs by propidium iodide based 2D monolayer assay; how it was run: as §3
VCaP [11] = assay: Antiproliferative activity against human VCaP cells assessed as T/C value at 3.2 uM incubated for 96 hrs by propidium iodide based 2D monolayer assay; how it was run: as §3
VCaP [12] = assay: Antiproliferative activity against human VCaP cells assessed as T/C value at 1 x 10^1 uM incubated for 96 hrs by propidium iodide based 2D monolayer assay; how it was run: as §3
VCaP [13] = assay: Antiproliferative activity against human VCaP cells assessed as T/C value at 3.2 x 10^1 uM incubated for 96 hrs by propidium iodide based 2D monolayer assay; how it was run: as §2
VCaP [14] = assay: Antiproliferative activity against human VCaP cells assessed as T/C value at 1 x 10^2 uM incubated for 96 hrs by propidium iodide based 2D monolayer assay; how it was run: as §3
LNCaP [15] = assay: Antiproliferative activity against human LNCAP cells assessed as T/C value at 3.2 x 10^-3 uM incubated for 96 hrs by propidium iodide based 2D monolayer assay; how it was run: as §3
LNCaP [16] = assay: Antiproliferative activity against human LNCAP cells assessed as T/C value at 1 x 10^-2 uM incubated for 96 hrs by propidium iodide based 2D monolayer assay; how it was run: as §3
LNCaP [17] = assay: Antiproliferative activity against human LNCAP cells assessed as T/C value at 3.2 x 10^-2 uM incubated for 96 hrs by propidium iodide based 2D monolayer assay; how it was run: as §3
LNCaP [18] = assay: Antiproliferative activity against human LNCAP cells assessed as T/C value at 1 x 10^-1 uM incubated for 96 hrs by propidium iodide based 2D monolayer assay; how it was run: as §3
LNCaP [19] = assay: Antiproliferative activity against human LNCAP cells assessed as T/C value at 3.2 x 10^-1 uM incubated for 96 hrs by propidium iodide based 2D monolayer assay; how it was run: as §3
LNCaP [20] = assay: Antiproliferative activity against human LNCAP cells assessed as T/C value at 1 uM incubated for 96 hrs by propidium iodide based 2D monolayer assay; how it was run: as §3
LNCaP [21] = assay: Antiproliferative activity against human LNCAP cells assessed as T/C value at 3.2 uM incubated for 96 hrs by propidium iodide based 2D monolayer assay; how it was run: as §3
LNCaP [22] = assay: Antiproliferative activity against human LNCAP cells assessed as T/C value at 1 x 10^1 uM incubated for 96 hrs by propidium iodide based 2D monolayer assay; how it was run: as §3
LNCaP [23] = assay: Antiproliferative activity against human LNCAP cells assessed as T/C value at 3.2 x 10^1 uM incubated for 96 hrs by propidium iodide based 2D monolayer assay; how it was run: as §3
LNCaP [24] = assay: Antiproliferative activity against human LNCAP cells assessed as T/C value at 1 x 10^2 uM incubated for 96 hrs by propidium iodide based 2D monolayer assay; how it was run: as §3
CWR22R [25] = assay: Antiproliferative activity against human 22Rv1 cells assessed as T/C value at 3.2 x 10^-3 uM incubated for 96 hrs by propidium iodide based 2D monolayer assay; how it was run: as §3
CWR22R [26] = assay: Antiproliferative activity against human 22Rv1 cells assessed as T/C value at 1 x 10^-2 uM incubated for 96 hrs by propidium iodide based 2D monolayer assay; how it was run: as §3
CWR22R [27] = assay: Antiproliferative activity against human 22Rv1 cells assessed as T/C value at 3.2 x 10^-2 uM incubated for 96 hrs by propidium iodide based 2D monolayer assay; how it was run: as §3
CWR22R [28] = assay: Antiproliferative activity against human 22Rv1 cells assessed as T/C value at 1 x 10^-1 uM incubated for 96 hrs by propidium iodide based 2D monolayer assay; how it was run: as §3
CWR22R [29] = assay: Antiproliferative activity against human 22Rv1 cells assessed as T/C value at 3.2 x 10^-1 uM incubated for 96 hrs by propidium iodide based 2D monolayer assay; how it was run: as §3
CWR22R [30] = assay: Antiproliferative activity against human 22Rv1 cells assessed as T/C value at 1 uM incubated for 96 hrs by propidium iodide based 2D monolayer assay; how it was run: as §3
CWR22R [31] = assay: Antiproliferative activity against human 22Rv1 cells assessed as T/C value at 3.2 uM incubated for 96 hrs by propidium iodide based 2D monolayer assay; how it was run: as §3
CWR22R [32] = assay: Antiproliferative activity against human 22Rv1 cells assessed as T/C value at 3.2 x 10^1 uM incubated for 96 hrs by propidium iodide based 2D monolayer assay; how it was run: as §3
CWR22R [33] = assay: Antiproliferative activity against human 22Rv1 cells assessed as T/C value at 1 x 10^2 uM incubated for 96 hrs by propidium iodide based 2D monolayer assay; how it was run: as §3
DU-145 [34] = assay: Antiproliferative activity against human DU145 cells assessed as T/C value at 3.2 uM incubated for 96 hrs by propidium iodide based 2D monolayer assay; how it was run: as §3
DU-145 [35] = assay: Antiproliferative activity against human DU145 cells assessed as T/C value at 3.2 x 10^1 uM incubated for 96 hrs by propidium iodide based 2D monolayer assay; how it was run: as §3
DU-145 [36] = assay: Antiproliferative activity against human DU145 cells assessed as T/C value at 1 x 10^2 uM incubated for 96 hrs by propidium iodide based 2D monolayer assay; how it was run: as §3

`CNC(=O)c1ccc(N2C(=S)N(c3ccc(C#N)c(C(F)(F)F)c3)C(=O)C2(C)C)cc1F` [ENZALUTAMIDE] was tested, and the Activity (DU-145 [1]) was “Dose-dependent effect”, the IC50 (DU-145 [1]; DU-145, 96 h) was 32.3 µM and the IC70 (DU-145 [1]; DU-145, 96 h) was 71.1 µM. The Activity (CWR22R [2]) was “Dose-dependent effect”, the IC70 (CWR22R [2]; 22Rv1, 96 h) was 36.5 µM and the Activity (LNCaP [3]) was “Dose-dependent effect”. The IC70 (LNCaP [3]) was 31.7 µM, the Activity (VCaP [4]) was “Dose-dependent effect” and the IC50 (VCaP [4]) was 53 µM. For the same molecule, the IC70 (VCaP [4]) was greater than 100 µM, the T/C (VCaP [5]) was 106% and the T/C (VCaP [6]) was 106%. The T/C (VCaP [7]) was 104%, the T/C (VCaP [8]) was 101% and the T/C (VCaP [9]) was 88%. The T/C (VCaP [10]) was 85%, the T/C (VCaP [11]) was 85% and the T/C (VCaP [12]) was 85%. It also gave a T/C (VCaP [13]) of 85%, a T/C (VCaP [14]) of 44% and a T/C (LNCaP [15]) of 101%. It also gave a T/C (LNCaP [16]) of 92%, a T/C (LNCaP [17]) of 100% and a T/C (LNCaP [18]) of 89%. The T/C (LNCaP [19]) was 77%, the T/C (LNCaP [20]) was 65% and the T/C (LNCaP [21]) was 69%. It also gave a T/C (LNCaP [22]) of 57%, a T/C (LNCaP [23]) of 28% and a T/C (LNCaP [24]) of 6%. It also gave a T/C (CWR22R [25]) of 96%, a T/C (CWR22R [26]) of 98% and a T/C (CWR22R [27]) of 99%. It also gave a T/C (CWR22R [28]) of 93%, a T/C (CWR22R [29]) of 96% and a T/C (CWR22R [30]) of 93%. It also gave a T/C (CWR22R [31]) of 88%, a T/C (CWR22R [32]) of 57% and a T/C (CWR22R [33]) of 13%. For the same molecule, the T/C (DU-145 [34]) was 120%, the T/C (DU-145 [35]) was 84% and the T/C (DU-145 [36]) was 19%.
